Where a SMILES comes first, the peptide text is derived from it. [ ]: non-standard residue; d: D form.
Target: wild type rat secretin receptor (Rattus norvegicus, UniProt P23811)
Experiment: cAMP responses in secretin receptor-bearing CHO-SecR cells
Format: cell-based
Settings: for agonist (biological) activity at the secretin receptor, in words: cAMP responses in CHO-SecR cells, relative to maximal response to secretin
Procedure, shortened: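 CHO cells stably expressing wild-type rat secretin receptor, grown 48 h at ~8,000 cells/well, washed twice in PBS, then stimulated 30 min at 37 °C with increasing test-compound concentrations in Krebs-Ringers/HEPES pH 7.4 with 0.2% BSA, 0.1% bacitracin and 1 mM IBMX. Lysis in 6% ice-cold perchloric acid, neutralised to pH 6, cAMP by LANCE. Normalised to maximal secretin response; three experiments in duplicate.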

wild type rat secretin receptor, sequence (P23811 26-449): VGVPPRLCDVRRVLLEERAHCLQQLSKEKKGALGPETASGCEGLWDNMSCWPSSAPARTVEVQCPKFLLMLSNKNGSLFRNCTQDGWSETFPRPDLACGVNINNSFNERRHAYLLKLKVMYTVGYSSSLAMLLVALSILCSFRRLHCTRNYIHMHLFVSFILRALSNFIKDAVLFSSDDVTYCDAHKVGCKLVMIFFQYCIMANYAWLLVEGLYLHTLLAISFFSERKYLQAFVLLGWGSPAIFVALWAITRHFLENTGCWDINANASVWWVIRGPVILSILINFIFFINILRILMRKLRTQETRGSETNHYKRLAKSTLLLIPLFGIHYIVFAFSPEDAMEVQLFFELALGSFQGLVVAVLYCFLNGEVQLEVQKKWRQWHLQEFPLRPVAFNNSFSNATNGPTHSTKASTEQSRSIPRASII

| EC50 [µM] | agonist (biological) activity at the secretin receptor, in words | Compound |
| --- | --- | --- |
| 23 ± 5.3 | full agonist activity | C[C@@H]1NC(=O)[C@H](C)NC(=O)[C@@H](C)NC(=O)[C@H](C)NC(=O)[C@H](CC(=O)O)NC(=O)[C@H](Cc2c[nH]c3ccccc23)NC1=O [c[AAWDAa]] (cyclo(AAWDA[dA])) |
| 21 ± 4.2 | full agonist activity | C[C@@H]1NC(=O)[C@H](C)NC(=O)[C@H](CC(=O)O)NC(=O)[C@H](Cc2c[nH]c3ccccc23)NC(=O)[C@H](C)NC(=O)[C@@H](C)NC1=O [c[AWDAAa]] (cyclo(AA[dA]AWD)) |
| 11.7 ± 3 |  | O=C(O)C[C@@H]1NC(=O)[C@H](Cc2c[nH]c3ccccc23)NC(=O)[C@H](CC(=O)O)NC(=O)[C@H](Cc2c[nH]c3ccccc23)NC(=O)[C@@H](CC(=O)O)NC(=O)[C@H](Cc2c[nH]c3ccccc23)NC1=O [c[WDWDWd]] (cyclo(DWDW[dD]W)) |

Reference: article PMC2872052 (Peptides, 2010)
